Reference: ChEMBL document CHEMBL1131032, “Selective endothelin A receptor antagonists. 3. Discovery and structure-activity relationships of a series of 4-phenoxybutanoic acid derivatives” (J Med Chem, 1998)
The source made the active and inactive calls. The calls are words filed in the database; no cut-off is given here. Where a SMILES comes first, the peptide text is derived from it. [ ]: non-standard residue; d: D form.

How the values were obtained:
Rattus norvegicus [1] = organism: Rattus norvegicus; experiment: Antagonism of ET-1 mediated contraction of isolated de-endothelialized rat aortic rings; assay type: functional, Aorta
[2] = biological target: T1, Endothelin receptor type B (Rattus norvegicus, UniProt P21451); experiment: In vitro inhibition of [125I]ET1 binding to rat cerebellum Endothelin B receptor.; assay type: tissue-based
T1 sequence (P21451 whole entry): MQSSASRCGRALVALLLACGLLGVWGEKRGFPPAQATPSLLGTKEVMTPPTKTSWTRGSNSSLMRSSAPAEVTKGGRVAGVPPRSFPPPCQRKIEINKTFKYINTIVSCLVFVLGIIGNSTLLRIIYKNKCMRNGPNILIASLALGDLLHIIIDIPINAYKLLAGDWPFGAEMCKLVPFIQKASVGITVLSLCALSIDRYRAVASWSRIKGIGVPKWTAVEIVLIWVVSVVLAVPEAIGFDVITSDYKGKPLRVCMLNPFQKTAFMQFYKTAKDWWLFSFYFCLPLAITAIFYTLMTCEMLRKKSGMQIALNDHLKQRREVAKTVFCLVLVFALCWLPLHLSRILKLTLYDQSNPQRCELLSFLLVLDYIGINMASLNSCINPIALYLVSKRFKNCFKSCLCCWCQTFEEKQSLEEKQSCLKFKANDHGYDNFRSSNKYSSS
Summary of the method: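 Rat cerebellum was homogenized in Tris/sucrose/EDTA buffer with protease inhibitors; the 40000g membrane pellet was used. Nonspecific binding was defined with 500 nM ET-1. IC50 by curve fitting; single experiment.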

Endothelin-1 receptor = biological target: T2, Endothelin-1 receptor (Rattus norvegicus, UniProt P26684); experiment: In vitro inhibition of [125I]ET1 binding to rat A10 cell Endothelin A receptor.; assay type: cell-based
T2 sequence (P26684 whole entry): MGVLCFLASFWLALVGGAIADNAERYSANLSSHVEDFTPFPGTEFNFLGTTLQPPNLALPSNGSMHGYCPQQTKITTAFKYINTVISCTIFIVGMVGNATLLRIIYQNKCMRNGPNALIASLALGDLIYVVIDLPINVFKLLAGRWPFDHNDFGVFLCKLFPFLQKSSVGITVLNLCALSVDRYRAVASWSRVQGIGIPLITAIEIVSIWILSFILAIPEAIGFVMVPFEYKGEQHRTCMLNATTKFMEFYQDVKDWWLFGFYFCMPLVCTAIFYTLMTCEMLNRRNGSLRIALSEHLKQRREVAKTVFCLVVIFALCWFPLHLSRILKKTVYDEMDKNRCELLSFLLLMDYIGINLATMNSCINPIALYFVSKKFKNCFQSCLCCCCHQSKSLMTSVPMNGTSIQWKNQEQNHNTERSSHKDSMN
Summary of the method: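 Rat A10 cells were harvested, washed in 50 mM Hepes pH 7.3 with 1 mM CaCl2 and 5 mM MgCl2, and frozen. Nonspecific binding was defined with 500 nM ET-1. IC50 came from curve fitting; mean of n ± SEM.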

Rattus norvegicus [3] = experiment: Effect of compound on ET-1 induced changes in diastolic blood pressure in the pithed rat pretreated with BQ 788 (3 mg/kg) at 7.5 uM/kg (iv) dose; assay type: functional, Artery
Summary of the method: (§1)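 Male Sprague-Dawley rats (250–350 g), isoflurane-anesthetized, pithed and artificially respired. Dosing via the jugular vein; blood pressure via carotid artery transducer. BQ 788 (3 mg/kg) and test compound given iv 10 min before a bolus ET-1 dose–pressor curve (0.01–10 nmol/kg). Fold rightward shift from vehicle measured at the ET-1 dose giving a 40 mmHg diastolic change. Mean of 4–6 rats.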

Rattus norvegicus [4] = experiment: Effect of compound on ET-1 induced changes in diastolic blood pressure in the pithed rat pretreated with BQ 788 (3 mg/kg) at 75 uM/kg (iv) dose; assay type: functional, Artery; summary of the method: as §1
Rattus norvegicus [5] = experiment: Effect of compound on ET-1 induced changes in diastolic blood pressure in the pithed rat pretreated with BQ 788 (3 mg/kg) at 2.5 uM/kg (iv) dose; NS = Not significant; assay type: functional, organism-based; conditions: Artery; summary of the method: as §1
Rattus norvegicus [6] = experiment: Effect of compound on ET-1 induced changes in diastolic blood pressure in the pithed rat pretreated with BQ 788 (3 mg/kg) at 25 uM/kg (iv) dose; assay type: functional, Artery; summary of the method: as §1

Row | IC50 [2] [nM] | IC50 (Endothelin-1 receptor) [nM] | Structure (SMILES) | other results
1 | 10000 | 26 | CC(=O)c1ccc(OCc2ccsc2)cc1OC(CCC(=O)O)c1ccccc1C (stereo not drawn) | 
2 | > 10000 |  | Cc1ccccc1[C@@H](CCC(=O)O)Oc1cc(OCc2ccsc2)ccc1C#N | pKB (Rattus norvegicus [1]): 7.4
3 | 10000 | 29 | Cc1ccccc1C(CCC(=O)O)Oc1cc(OCc2ccsc2)ccc1C(N)=O (stereo not drawn) | 
4 | 10000 |  | Cc1ccccc1[C@H](CCC(=O)O)Oc1cc(OCc2ccsc2)ccc1C#N | 
5 | 10000 | 7 | Cc1ccccc1[C@@H](CCC(=O)O)Oc1cc(OCc2cnsc2)ccc1C#N | pKB (Rattus norvegicus [1]): 7.3
6 | > 10000 | 207 | Cc1ccccc1C(CCC(=O)O)Oc1cc(OCc2ccsc2)ccc1C(=O)O (stereo not drawn) | 
7 | 5000 |  | Cc1ccccc1C(CCC(=O)O)Oc1cc(OCc2ccsc2)ccc1C#N (stereo not drawn) | 

The remaining lines, values behind:

Row | Structure (SMILES) | IC50 [2] [nM] | IC50 (Endothelin-1 receptor) [nM] | other results
8 | Cc1ccccc1[C@@H](CCC(=O)O)Oc1cc(OCc2ccncc2)ccc1C#N | 10000 | 20 | pKB (Rattus norvegicus [1]): 7.1
9 | CC(C)C[C@@H]1NC(=O)[C@@H](C(C)C)NC(=O)[C@@H]2CCCN2C(=O)[C@@H](CC(=O)O)NC(=O)[C@@H](Cc2c[nH]c3ccccc23)NC1=O [BQ-123] (cyclo(L[dW][dD]P[dV])) |  | 14 | 
10 | Cc1ccccc1[C@@H](CCC(=O)O)Oc1cc(OCc2ccc3c(c2)OCO3)ccc1C#N | 10000 | 69 | 
11 | Cc1ccccc1C(CCC(=O)O)Oc1cc(OCc2ccsc2)ccc1-c1ncc[nH]1 (stereo not drawn) | > 10000 | 163 | 
12 | Cc1ccccc1C(CCC(=O)O)Oc1cc(OCc2ccsc2)ccc1-c1ncco1 (stereo not drawn) | 10000 | 20 | 
13 | Cc1ccccc1C(CCC(=O)O)Oc1cc(OCc2ccsc2)ccc1-c1ccccn1 (stereo not drawn) | 10000 | 40 | 
14 | Cc1ccccc1C(CCC(=O)O)Oc1cccc(OCc2ccsc2)c1 (stereo not drawn) | > 30000 | 871 | 
15 | Cc1ccccc1C(CCC(=O)O)Oc1cc(OCc2ccsc2)ccc1-c1cc(C(=O)O)[nH]n1 (stereo not drawn) | 3000 | 7 | pKB (Rattus norvegicus [1]): 7.3
16 | Cc1ccccc1C(CCC(=O)O)Oc1cc(OCc2ccsc2)ccc1-c1cc[nH]n1 (stereo not drawn) | 10000 | 20 | 
17 | Cc1ccccc1[C@@H](CCC(=O)O)Oc1cc(OCc2cccnc2)ccc1C#N | 10000 | 5 | Shift (Rattus norvegicus [3]): 2.27; Shift (Rattus norvegicus [4]): 36.58; Shift (Rattus norvegicus [5]): inactive; Shift (Rattus norvegicus [6]): 10.48
18 | Cc1ccccc1C(CCC(=O)O)C(=O)c1cccc(OCc2ccsc2)c1 (stereo not drawn) | > 30000 | 110 | pKB (Rattus norvegicus [1]): 5.7
19 | O=C(O)c1cc(-c2ccc(OCc3ccccc3)cc2OCc2ccccc2)n[nH]1 | > 30000 | 1000 | 
